{"data": "Measurements collected from several papers", "note": "Lines come from different studies, so protocols differ."}
{"Structure (SMILES)": "O=C(O)C(c1c[nH]c2ccccc12)c1c[nH]c2ccccc12", "tested on": "KG-1", "test": "cell growth or viability", "conditions": "20 µM, 48 h", "endpoint": "inhibition", "value": "23%"}
{"Structure (SMILES)": "C[C@@H]1[C@H](O)[C@@H](C)/C=C/C=C/C=C/C=C/C=C/C=C/C=C/[C@H](O[C@@H]2O[C@H](C)[C@@H](O)[C@H](N)[C@@H]2O)C[C@@H]2O[C@](O)(C[C@@H](O)C[C@@H](O)[C@H](O)CC[C@@H](O)C[C@@H](O)CC(=O)O[C@H]1C)C[C@H](O)[C@H]2C(=O)O", "tested on": "Leishmania panamensis", "test": "parasite growth", "conditions": "24 h, promastigote", "endpoint": "IC50", "value": "100 nM"}
{"Structure (SMILES)": "Clc1ccccc1C(c1ccccc1)(c1ccccc1)n1ccnc1", "tested on": "Aspergillus flavus", "test": "microbial growth, disc diffusion", "conditions": "20000 µg/mL", "endpoint": "inhibition zone", "value": "24 mm"}
{"Structure (SMILES)": "O=C1NN=C(N=Cc2ccccc2O)C1=NNn1c(-c2ccccc2)nc2ccccc2c1=O", "tested on": "Staphylococcus", "test": "microbial growth, broth dilution", "conditions": "24 h", "endpoint": "MIC", "value": "111 µM"}
{"Structure (SMILES)": "OC(CN1CCOCC1)(Cn1cncn1)c1ccc(F)cc1F (stereo not shown)", "tested on": "Aspergillus flavus", "test": "microbial growth, broth dilution", "conditions": "48 h", "endpoint": "MIC", "value": "7.8 µg/mL"}
{"Structure (SMILES)": "Cc1cccc2c(C(c3ccc(/C=C/C(=O)O)s3)c3c[nH]c4c(C)cccc34)c[nH]c12", "tested on": "KG-1", "test": "cell growth or viability", "conditions": "5 µM, 48 h", "endpoint": "inhibition", "value": "1%"}
{"Structure (SMILES)": "COc1ccc(-c2c(-c3ccc(C#N)c(F)c3)nc(N3CCC(N)CC3)n(C)c2=O)cc1F", "tested on": "MOLM-13", "test": "cell growth or viability, resazurin", "conditions": "96 h", "endpoint": "EC50", "value": "0.96 nM"}
{"Structure (SMILES)": "O=c1[nH]cc(F)c(=O)[nH]1", "tested on": "NRK-52E", "test": "cell growth or viability, MTT", "conditions": "24 h", "endpoint": "IC50", "value": "46700 nM"}
{"Structure (SMILES)": "CC(=O)NCN1N=C(C)C(=NNn2c(-c3ccccc3)nc3ccccc3c2=O)C1=O", "tested on": "Staphylococcus", "test": "microbial growth, broth dilution", "conditions": "24 h", "endpoint": "MIC", "value": "120 µM"}
{"Structure (SMILES)": "COc1ccc(-c2ccc(-c3ccc(C(=N)N)nc3)s2)cc1", "tested on": "Malme-3M", "test": "cell growth or viability, SRB", "endpoint": "GI50", "value": "1840 nM"}
